Calls of active or inactive are those of the source. No cut-off for these calls is given here.
Columns and labels:
IPEC-J2 [1] = assay: Induction of porcine IPEC-J2 cells monolayer development assessed as increase in transepithelial electrical resistance at 50 uM after 6 days by voltammetric method; format: functional, cell-based; conditions: Sus scrofa domesticus, time 6.0 day
Escherichia coli [2] = assay: Growth inhibition of Escherichia coli DSM 2840 at 20 to 500 uM measured every 5 mins for 24 hrs by turbidometric analysis; format: functional, organism-based; conditions: dose 20-500 µM, time hrs <=24
Outline: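 Strains were revived from cryostocks and passaged twice daily in BHI with shaking at 37 °C over 2 days. Double-strength BHI plus diluted test stock (compounds in DMSO, 0.22 μm filtered), inoculum at final 10^4 CFU/mL, film-sealed for anaerobic conditions, 37 °C in plate reader. OD690 was read every 5 min for 24 h; lag time came from the lag-exponential method. Three independent experiments were run, each in triplicate.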

Escherichia coli [3] = assay: Growth inhibition of Escherichia coli 0147:K89:K88 at 20 to 500 uM measured every 5 mins for 24 hrs by turbidometric analysis; format: functional, organism-based; conditions: dose 20-500 µM, time hrs <=24
Outline: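 Compound stocks were made in DMSO and filtered. The turbidimetric assay used double-strength BHI, 20–500 μM, E. coli at final 10^4 CFU/mL, and sealed anaerobic plates at 37 °C. OD690 was read every 5 min over 24 h.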

IPEC-J2 [4] = assay: Induction of claudin-4 protein expression in porcine IPEC-J2 cells at 20 uM after 6 days by Western blot analysis; format: functional, cell-based; conditions: Sus scrofa domesticus, time 6.0 day
Outline: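 Inserts were treated apically with 20 μM from day 7, with medium renewed at day 10. At day 13 cells were lysed and protein equalized by BCA, then run on SDS–PAGE and transferred to nitrocellulose. Blots were probed with mouse anti-claudin 4 and an HRP secondary and detected by ECL. Band intensity was normalized to β-actin and expressed as fold over PBS control.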

IPEC-J2 [5] = assay: Induction of porcine IPEC-J2 cells monolayer development assessed as increase in transepithelial electrical resistance at 20 uM after 6 days by voltammetric method; format: functional, cell-based; conditions: Sus scrofa domesticus, time 6.0 day
Outline: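 IPEC-J2 cells were seeded at 5 × 10^5/insert (0.4 μm PET) and cultured until TEER exceeded 1 kΩ cm2 (day 7). Apical medium was then replaced with 20 μM compound or PBS and renewed at day 10, with basolateral medium changed in parallel. TEER was read with an EVOM2 chopstick electrode at days 10 and 13. Mann–Whitney test versus PBS.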

In the case of `O=c1oc2cc(O)ccc2c2cc(O)c(O)cc12`, the Activity (IPEC-J2 [1]) is reported as “inactive”, the “growth inhibition (GI)” value (Escherichia coli [2]) is reported as “inactive” and the “growth inhibition (GI)” value (Escherichia coli [3]) is reported as “inactive”.
In the case of `O=c1oc2cc(O)ccc2c2ccc(O)cc12`, the Activity (IPEC-J2 [1]) is reported as “inactive”, the “growth inhibition (GI)” value (Escherichia coli [2]) is reported as “inactive” and the “growth inhibition (GI)” value (Escherichia coli [3]) is reported as “inactive”.
With `O=C(O[C@@H]1COC(=O)c2cc(O)c(O)c(O)c2-c2c(cc(O)c(O)c2O)C(=O)O[C@H]1[C@@H]1OC(=O)c2cc(O)c(O)c(O)c2-c2c(O)c(O)c(O)c3c2C(=O)O[C@H]1[C@H]3O)c1cc(O)c(O)c(O)c1Oc1cc2c(c(O)c1O)-c1c(cc(O)c(O)c1O)C(=O)OC[C@H]1OC(=O)c3cc(O)c(O)c(O)c3-c3c(O)c(O)c(O)c4c3C(=O)O[C@H]([C@H]3OC(=O)c5c-4c(O)c(O)c(O)c5[C@@H]3O)[C@@H]1OC2=O` the Activity (IPEC-J2 [4]) was “Active” and the Activity (IPEC-J2 [5]) was “Active”.

— ChEMBL document CHEMBL4673343, “Lythrum salicaria Ellagitannins Stimulate IPEC-J2 Cells Monolayer Formation and Inhibit Enteropathogenic Escherichia coli Growth and Adhesion” (J Nat Prod, 2020)
